ChEMBL document CHEMBL3576866, “Discovery of a Cyclic Boronic Acid β-Lactamase Inhibitor (RPX7009) with Utility vs Class A Serine Carbapenemases” (J Med Chem, 2015)

Key:
Enterobacter cloacae [1] = experiment: Inhibition of Enterobacter cloacae ECL1058 SHV-11 assessed as biapenem MIC at 4 ug/ml by broth microdilution method
[2] = Half life in human at 1 g administered as 3 hrs of infusion; type: ADME, organism-based; conditions: in vivo, iv
Klebsiella oxytoca [3] = experiment: Inhibition of Klebsiella oxytoca KX1017 SHV-30 assessed as imipenem MIC at 4 ug/ml by broth microdilution method
[4] = molecular target: Beta-lactamase (Enterobacter cloacae) (UniProt P05364); experiment: Inhibition of Enterobacter cloacae ECL1002 AmpC assessed as cefepime MIC at 4 ug/ml by broth microdilution method
Enterobacter cloacae [5] = experiment: Inhibition of Enterobacter cloacae ECL1058 SHV-11 assessed as ertapenem MIC at 4 ug/ml by broth microdilution method
[6] = molecular target: Carbapenem-hydrolyzing beta-lactamase KPC (Klebsiella pneumoniae) (UniProt Q9F663); experiment: Inhibition of Klebsiella pneumoniae KP1084 KPC-3 assessed as biapenem MIC at 4 ug/ml by broth microdilution method
Klebsiella pneumoniae [7] = experiment: Inhibition of Klebsiella pneumoniae KP1087 KPC-2 assessed as meropenem MIC at 4 ug/ml by broth microdilution method
Outline: (§1)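 CLSI broth microdilution (M07-A9, 2012) MIC of the carbapenem against clinical serine carbapenemase-producing strain, tested alone and with the inhibitor held at a fixed 4 μg/mL.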

Klebsiella pneumoniae [8] = experiment: Inhibition of Klebsiella pneumoniae KP1087 SHV-11 assessed as meropenem MIC at 4 ug/ml by broth microdilution method; outline: as §1
[9] = molecular target: T1, Beta-lactamase SHV-1 (Klebsiella pneumoniae) (UniProt P0AD64); experiment: Inhibition of Klebsiella pneumoniae KP1083 SHV-1 assessed as biapenem MIC at 4 ug/ml by broth microdilution method; outline: as §1
T1 sequence (whole entry): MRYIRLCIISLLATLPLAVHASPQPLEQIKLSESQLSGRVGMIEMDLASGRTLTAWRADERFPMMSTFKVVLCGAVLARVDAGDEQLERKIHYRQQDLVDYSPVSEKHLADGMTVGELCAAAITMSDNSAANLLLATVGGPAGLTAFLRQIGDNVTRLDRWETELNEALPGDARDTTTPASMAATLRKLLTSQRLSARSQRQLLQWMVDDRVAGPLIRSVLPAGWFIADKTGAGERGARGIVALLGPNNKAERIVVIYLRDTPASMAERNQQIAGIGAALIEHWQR

Klebsiella pneumoniae [10] = experiment: Inhibition of Klebsiella pneumoniae KP1084 SHV-11 assessed as ertapenem MIC at 4 ug/ml by broth microdilution method; outline: as §1
Klebsiella pneumoniae [11] = experiment: Inhibition of Klebsiella pneumoniae KP1087 CTX-M-15 assessed as ertapenem MIC at 4 ug/ml by broth microdilution method; outline: as §1
Klebsiella oxytoca [12] = experiment: Inhibition of Klebsiella oxytoca KX1017 OXA-2 assessed as biapenem MIC at 4 ug/ml by broth microdilution method
[13] = molecular target: Beta lactamase TEM-1 (Klebsiella pneumoniae) (UniProt Q7B899); experiment: Inhibition of Klebsiella pneumoniae KP1004 TEM-1 assessed as biapenem MIC at 4 ug/ml by broth microdilution method; outline: as §1
[14] = Cmax in rat at 1000 mg/kg, iv administered as 0.5 hrs infusion by HPLC-MS method; type: ADME, organism-based; design: dose 1000 mg/kg, route intravenous; conditions: in vivo
[15] = molecular target: Carbapenem-hydrolyzing beta-lactamase KPC (Klebsiella oxytoca) (UniProt Q848S6); experiment: Inhibition of Klebsiella oxytoca KX1019 KPC-2 assessed as imipenem MIC at 4 ug/ml by broth microdilution method
Klebsiella oxytoca [16] = experiment: Inhibition of Klebsiella oxytoca KX1019 OXA-2 assessed as imipenem MIC at 4 ug/ml by broth microdilution method
Dipeptidyl peptidase 2 = Dipeptidyl peptidase 2 (Homo sapiens, UniProt Q9UHL4); experiment: Inhibition of dipeptidyl peptidase 7 (unknown origin) using H-Lys-Pro-AMC as substrate preincubated for 10 mins followed by substrate addition measured for 30 mins by spectrophotometric analysis
Outline: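 DPP7 (commercial) in 50 mM Na-acetate, pH 5.8. Preincubated 10 min at 37 °C with inhibitor at several concentrations, then H-Lys-Pro-AMC (listed at 100 μM) added and fluorescence monitored for 30 min. Activity was relative to a no-treatment control; IC50 is the concentration giving half inhibition.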

[17] = molecular target: Beta-lactamase (Klebsiella pneumoniae) (UniProt Q93LQ9); experiment: Inhibition of Klebsiella pneumoniae KP1084 KPC-3 assessed as meropenem MIC at 4 ug/ml by broth microdilution method; outline: as §1
Klebsiella pneumoniae [18] = experiment: Inhibition of Klebsiella pneumoniae KP1082 KPC-2 assessed as ertapenem MIC at 4 ug/ml by broth microdilution method; outline: as §1
[19] = molecular target: Carbapenem-hydrolyzing beta-lactamase KPC (Klebsiella oxytoca) (UniProt Q848S6); experiment: Inhibition of Klebsiella oxytoca KX1017 KPC-2 assessed as ertapenem MIC at 4 ug/ml by broth microdilution method
Klebsiella aerogenes = experiment: Inhibition of Enterobacter aerogenes EA1028 OXA-30 assessed as cefepime MIC at 4 ug/ml by broth microdilution method
Outline: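 CLSI broth microdilution (M07-A9) against clinical strains expressing serine β-lactamases.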

Trypsin = Trypsin (Homo sapiens, UniProt P07477+P07478+P35030); experiment: Inhibition of trypsin (unknown origin) using N-Bz-R-AMC as substrate preincubated for 10 mins followed by substrate addition measured for 30 mins by spectrophotometric analysis; type: protein assay
Outline: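 Trypsin in 50 mM Tris-HCl, pH 8.0, 10 mM CaCl2, 100 mM NaCl. Preincubated 10 min at 37 °C with varied inhibitor. N-Bz-R-AMC (listed at 200 μM) was then added and fluorescence read for 30 min. Rates were vs untreated control; IC50 is the concentration giving 50% inhibition.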

Klebsiella pneumoniae [20] = experiment: Inhibition of Klebsiella pneumoniae KP1082 KPC-2 assessed as meropenem MIC at 4 ug/ml by broth microdilution method; outline: as §1
[21] = molecular target: Beta-lactamase (Klebsiella pneumoniae) (UniProt Q93LQ9); experiment: Inhibition of Klebsiella pneumoniae KP1084 KPC-3 assessed as imipenem MIC at 4 ug/ml by broth microdilution method
[22] = molecular target: Beta lactamase TEM-1 (Klebsiella pneumoniae) (UniProt Q7B899); experiment: Inhibition of Klebsiella pneumoniae KP1004 TEM-1 assessed as meropenem MIC at 4 ug/ml by broth microdilution method; outline: as §1
[23] = molecular target: Class A carbapenemase KPC-2 (Escherichia coli) (UniProt A8DS27); experiment: Inhibition of Escherichia coli EC1007 KPC-3 assessed as imipenem MIC at 4 ug/ml by broth microdilution method
[24] = molecular target: Beta-lactamase TEM (Enterobacter cloacae) (UniProt Q6W9J1); experiment: Inhibition of Enterobacter cloacae ECL1058 TEM-1 assessed as ertapenem MIC at 4 ug/ml by broth microdilution method
Klebsiella pneumoniae [25] = experiment: Inhibition of Klebsiella pneumoniae KP1084 SHV-11 assessed as imipenem MIC at 4 ug/ml by broth microdilution method
[26] = molecular target: Class A carbapenemase KPC-2 (Escherichia coli) (UniProt A8DS27); experiment: Inhibition of Escherichia coli EC1007 KPC-3 assessed as biapenem MIC at 4 ug/ml by broth microdilution method
Klebsiella oxytoca [27] = experiment: Inhibition of Klebsiella oxytoca KX1017 OXA-2 assessed as ertapenem MIC at 4 ug/ml by broth microdilution method

Question: What does the source list for `O=C(O)C[C@@H]1CC[C@H](NC(=O)Cc2cccs2)B(O)O1` [VABORBACTAM]?
Answer: MIC (Enterobacter cloacae [1]): < 0.06 µg/mL; half-life [2]: 1.23 h; MIC (Klebsiella oxytoca [3]): 0.13 µg/mL; MIC [4]: 0.5 µg/mL; MIC (Enterobacter cloacae [5]): 0.25 µg/mL; MIC [6]: 0.25 µg/mL; MIC (Klebsiella pneumoniae [7]): 1 µg/mL; MIC (Klebsiella pneumoniae [8]): 1 µg/mL; MIC [9]: < 0.06 µg/mL; MIC (Klebsiella pneumoniae [10]): 4 µg/mL; MIC (Klebsiella pneumoniae [11]): 2 µg/mL; MIC (Klebsiella oxytoca [12]): < 0.06 µg/mL; MIC [13]: < 0.06 µg/mL; Cmax [14]: 2600 µg/mL; MIC [15]: 0.13 µg/mL; MIC (Klebsiella oxytoca [16]): 0.13 µg/mL; IC50 (Dipeptidyl peptidase 2): > 1 mM; MIC [17]: 0.5 µg/mL; MIC (Klebsiella pneumoniae [18]): ≤ 0.06 µg/mL; MIC [19]: 0.25 µg/mL; MIC (Klebsiella aerogenes): 0.5 µg/mL; IC50 (Trypsin): > 1 mM; MIC (Klebsiella pneumoniae [20]): ≤ 0.06 µg/mL; MIC [21]: 0.25 µg/mL; MIC [22]: < 0.06 µg/mL; MIC [23]: 0.13 µg/mL; MIC [24]: 0.25 µg/mL; MIC (Klebsiella pneumoniae [25]): 0.25 µg/mL; MIC [26]: < 0.06 µg/mL; MIC (Klebsiella oxytoca [27]): 0.25 µg/mL
